Experimental data taken from ChEMBL document CHEMBL2010658, “Caspase-1 and -3 inhibiting drimane sesquiterpenoids from the extremophilic fungus Penicillium solitum” (J Nat Prod, 2012).
The source made the active and inactive calls. No cut-off for these calls is given here.

Key:
[1] = biological target: Stromelysin-1 (Homo sapiens) (UniProt P08254); test: Inhibition of MMP3 by signal transduction fluorometric assay
Method in brief: (§1)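 Fluorometric enzyme inhibition assays. Reference inhibitors were Ac-YVAD-CHO for caspase-1, Ac-DEVD-CHO for caspase-3, and NNGH for MMP-3.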

Caspase-1 (Homo sapiens) = biological target: T1, Caspase-1 (Homo sapiens) (UniProt P29466); test: (§2) Inhibition of caspase 1 by signal transduction fluorometric assay; method in brief: as §1
T1 sequence (whole entry): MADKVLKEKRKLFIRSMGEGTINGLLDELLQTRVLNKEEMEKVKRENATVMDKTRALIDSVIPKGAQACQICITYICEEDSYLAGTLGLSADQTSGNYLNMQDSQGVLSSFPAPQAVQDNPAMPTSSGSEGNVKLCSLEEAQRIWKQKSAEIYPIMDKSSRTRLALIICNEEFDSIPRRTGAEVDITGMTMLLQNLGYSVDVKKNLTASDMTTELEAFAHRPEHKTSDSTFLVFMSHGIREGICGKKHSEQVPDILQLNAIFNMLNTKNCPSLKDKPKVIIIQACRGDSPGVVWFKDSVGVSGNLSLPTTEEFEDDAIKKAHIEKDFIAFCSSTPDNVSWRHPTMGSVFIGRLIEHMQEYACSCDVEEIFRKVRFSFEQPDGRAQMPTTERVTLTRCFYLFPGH

Caspase-3 (Homo sapiens) = biological target: T2, Caspase-3 (Homo sapiens) (UniProt P42574); test: (§3) Inhibition of caspase 3 by signal transduction fluorometric assay; method in brief: as §1
T2 sequence (whole entry): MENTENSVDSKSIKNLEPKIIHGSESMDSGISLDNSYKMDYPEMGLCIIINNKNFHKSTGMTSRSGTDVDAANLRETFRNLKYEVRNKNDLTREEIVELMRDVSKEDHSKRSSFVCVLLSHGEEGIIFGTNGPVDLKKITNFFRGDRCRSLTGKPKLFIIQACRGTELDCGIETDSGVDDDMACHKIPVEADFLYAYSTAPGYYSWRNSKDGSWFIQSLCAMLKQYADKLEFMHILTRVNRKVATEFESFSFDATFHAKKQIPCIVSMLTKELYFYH

Caspase-1 = biological target: T3, Caspase-1 (Homo sapiens, UniProt P29466); test: as §2; method in brief: as §1
T3 sequence (P29466 whole entry): T1 sequence (whole entry)

THP-1 = test: Antiinflammatory activity in human THP1 cells assessed as inhibition of titanium dioxide nanowires/LPS-induced IL-1beta production at 1 to 100 uM after 24 hrs by ELISA; assay type: functional, cell-based
Method in brief: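 PMA-differentiated THP-1 cells (1 μg/mL PMA, 24 h beforehand), grown in RPMI with 10% FBS, 0.05 mM 2-mercaptoethanol and pyruvate. Cells were scraped, pelleted, and resuspended at 1.0 × 10⁶ cells/mL. They were exposed to compound at 1, 10 and 100 μM plus LPS (20 ng/mL) and TiO₂ nanowires (100 μg/mL) for 24 h at 37 °C. IL-1β was measured by ELISA and viability by MTS (490 nm).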

Caspase-3 = biological target: T4, Caspase-3 (Homo sapiens, UniProt P42574); test: as §3; method in brief: as §1
T4 sequence (P42574 whole entry): T2 sequence (whole entry)

Sequence of Stromelysin-1 (Homo sapiens) (P08254 100-477 limits assumed): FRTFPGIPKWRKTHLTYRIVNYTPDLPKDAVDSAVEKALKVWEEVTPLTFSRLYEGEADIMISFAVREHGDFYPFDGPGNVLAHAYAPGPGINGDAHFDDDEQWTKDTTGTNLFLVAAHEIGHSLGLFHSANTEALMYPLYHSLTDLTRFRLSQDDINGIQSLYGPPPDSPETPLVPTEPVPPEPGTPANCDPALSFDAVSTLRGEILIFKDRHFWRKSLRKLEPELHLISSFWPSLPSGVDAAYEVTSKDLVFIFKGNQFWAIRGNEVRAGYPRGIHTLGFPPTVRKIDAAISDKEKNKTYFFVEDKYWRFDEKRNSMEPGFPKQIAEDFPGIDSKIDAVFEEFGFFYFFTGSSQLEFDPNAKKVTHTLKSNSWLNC

Compound | inhibition [1] | inhibition (Caspase-1 (Homo sapiens)) | inhibition (Caspase-3 (Homo sapiens)) | IC50 (Caspase-1) | inhibition (THP-1) | IC50 (Caspase-3) | IC25 (Caspase-3 (Homo sapiens))
CCCCCCCCCC[C@H](C(=O)OC)[C@]1(C(=O)OC)CCC(=O)O1 | inactive | inactive | inactive |  |  |  | 
CC(=O)N[C@H](C(=O)O[C@H]1CCC(C)(C)[C@@H]2CC=C3C(=O)OC[C@]3(O)[C@@]12C)C(C)C (relative stereo) |  |  |  | 90 µM | Active | 50 µM | 10 µM
CCCCCCCCCC[C@H](C(=O)OC)[C@@](O)(CCC(=O)OC)C(=O)OC | inactive | inactive | inactive |  |  |  | 
C=CCCCCCCCC[C@H](C(=O)OC)[C@@](O)(CCC(=O)OC)C(=O)OC | inactive | inactive | inactive |  |  |  | 
CC(=O)N[C@H](C(=O)O[C@H]1CCC(C)(C)[C@@H]2CC=C3C(=O)OC[C@@H]3[C@@]12C)C(C)C (relative stereo) |  |  |  | 100 µM | Active | 200 µM | 15 µM
